Test results taken from ChEMBL document CHEMBL1155165, “SB-431542, a transforming growth factor beta inhibitor, impairs Trypanosoma cruzi infection in cardiomyocytes and parasite cycle completion” (2007).
Calls of active or inactive are those of the source. The rule behind the calls is not given here.

Key:
C32 = assay: Inhibition of TGFbeta signaling in mink C32 cells at 10 uM by luciferase based assay; type: functional, cell-based; conditions: Neovison vison
Procedure, shortened: (§1)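 C32 cells are Mv1Lu mink lung cells stably carrying a PAI promoter-luciferase reporter. Cells were plated at 1 × 10^5/well in 5% FCS and switched to 0.1% FCS after 3 h. They were stimulated with TGF-β1 2 ng/ml or live Y strain trypomastigotes, 1 × 10^6 to 4 × 10^6 parasites, with or without 10 μM inhibitor. Luciferase (RLU) was read after 20 h. Mean ± SD of three experiments.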

Trypanosoma cruzi [1] = assay: Antitrypanosomal activity against Trypanosoma cruzi Y in mouse cardiomyocytes assessed as reduction of intracellular amastigotes at 10 uM by Giemsa staining; type: functional, organism-based
Procedure, shortened: (§2)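 Primary mouse embryo cardiomyocytes were seeded at 1 × 10^5 cells/well for 24 h at 37°C in 5% CO2. Cells were pretreated for 1 h with 10 μM inhibitor or vehicle, and treatment was kept throughout. They were infected with Y strain trypomastigotes at 10:1 parasite:host. At 24, 48, 72 and 96 h postinfection cells were Bouin-fixed and Giemsa-stained. Parasites per infected cell were counted over 400 cells on two coverslips. Mean ± SD of three experiments.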

Trypanosoma cruzi [2] = assay: Antitrypanosomal activity against Trypanosoma cruzi Y in mouse cardiomyocytes assessed as induction of parasite apoptosis at 10 uM after 72 hrs postinfection by TUNEL method; type: functional
Procedure, shortened: (§3)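 Y strain-infected cardiomyocytes were kept with or without 10 μM inhibitor, grown on coverslips. They were fixed in 4% paraformaldehyde for 20 min at 4°C and permeabilized with 0.1% Triton X-100 in 0.1% sodium citrate for 2 min at 4°C. TUNEL labelling ran 60 min at 37°C, followed by DAPI counterstain. The percentage of TUNEL-positive parasites was scored at 72 and 96 h postinfection by epifluorescence.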

Trypanosoma cruzi [3] = assay: Antitrypanosomal activity against Trypanosoma cruzi Y in mouse cardiomyocytes assessed as induction of parasite apoptosis at 10 uM after 96 hrs postinfection by TUNEL method; type: functional; procedure, shortened: as §3
Cardiomyocyte = assay: Inhibition of TGF-beta-1-induced Smad2 phosphorylation in mouse embryo cardiomyocytes at 10 uM by immunoblot; type: functional, cell-based
Procedure, shortened: (§4)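 Mouse embryo cardiomyocytes were pretreated for 1 h with or without 10 μM inhibitor. They were then given 2 ng/ml TGF-β1 or T. cruzi Dm28c for 1 h. Cells were lysed in RIPA buffer, pH 8.0, and 20 μg lysate was run on 12% SDS-PAGE. Blots were probed for phospho-Smad2, with α-tubulin as loading control.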

Trypanosoma cruzi [4] = assay: Inhibition of invasion of Trypanosoma cruzi Y in mouse embryo cardiomyocytes assessed as pathogen infection at 10 uM for 1 hr measured at 4 hrs postinfection; type: functional, organism-based
Procedure, shortened: (§5)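 Mouse embryo cardiomyocytes were pretreated for 1 h with 10 μM inhibitor or left untreated. They were infected with Dm28c or Y strain trypomastigotes at 10:1 parasite:host. Cells were fixed at 4 h postinfection and Giemsa-stained. The percentage of infected cells was counted over 400 cells per slide on two coverslips. Control and treated cells were compared by t test.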

Trypanosoma cruzi [5] = assay: Antitrypanosomal activity against Trypanosoma cruzi Y in mouse cardiomyocytes assessed as number of intracellular parasites per infected cell at 10 uM after 48 hrs postinfection by Giemsa staining; type: functional; procedure, shortened: as §2
Trypanosoma cruzi [6] = assay: Antitrypanosomal activity against Trypanosoma cruzi Y in mouse cardiomyocytes assessed as inhibition of trypomastigote release at 10 uM after 96 hrs; type: functional, organism-based
Procedure, shortened: (§6)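 Cardiomyocytes were infected with Y strain trypomastigotes (10:1 parasite:host) and kept with or without 10 μM inhibitor throughout. Parasites released at 96 h postinfection were counted and reported as 10^4. Trypomastigotes were scored separately from nontrypomastigote forms (amastigotes plus epimastigote-like forms).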

Trypanosoma cruzi [7] = assay: Antitrypanosomal activity against Trypanosoma cruzi Y in mouse cardiomyocytes assessed as number of nontrypomastigote release at 10 uM after 96 hrs; type: functional; procedure, shortened: as §6
Trypanosoma cruzi [8] = assay: Inhibition of invasion of Trypanosoma cruzi Dm28C in mouse embryo cardiomyocytes assessed as pathogen infection at 10 uM for 1 hr measured at 4 hrs postinfection; type: functional, organism-based; procedure, shortened: as §5
Trypanosoma cruzi [9] = assay: Antitrypanosomal activity against Trypanosoma cruzi Y in mouse cardiomyocytes assessed as number of trypomastigote release at 10 uM after 96 hrs; type: functional; procedure, shortened: as §6
Trypanosoma cruzi [10] = assay: Antitrypanosomal activity against Trypanosoma cruzi Y in mouse cardiomyocytes assessed as number of intracellular parasites per infected cell at 10 uM after 72 hrs postinfection by Giemsa staining; type: functional; procedure, shortened: as §2
Trypanosoma cruzi [11] = assay: Antitrypanosomal activity against Trypanosoma cruzi Y in mouse cardiomyocytes assessed as number of intracellular parasites per infected cell at 10 uM after 96 hrs postinfection by Giemsa staining; type: functional; procedure, shortened: as §2
Trypanosoma cruzi [12] = assay: Inhibition of Trypanosoma cruzi Y infection-induced TGFbeta signaling in mink C32 cells at 10 uM by luciferase based assay; type: functional, organism-based; procedure, shortened: as §1
Trypanosoma cruzi [13] = assay: Inhibition of Trypanosoma cruzi Dm28C infection-induced Smad2 phosphorylation in mouse embryo cardiomyocytes at 10 uM by immunoblot; type: functional, organism-based; procedure, shortened: as §4
Trypanosoma cruzi [14] = assay: Antitrypanosomal activity against Trypanosoma cruzi Y in mouse cardiomyocytes assessed as number of intracellular parasites per infected cell at 10 uM after 24 hrs postinfection by Giemsa staining; type: functional; procedure, shortened: as §2

SMILES: NC(=O)c1ccc(-c2nc(-c3ccccn3)c(-c3ccc4c(c3)OCO4)[nH]2)cc1 [SB-431542]
- Activity (C32): Active
- Activity (Trypanosoma cruzi [1]): Active
- Activity (Trypanosoma cruzi [2]): 47.9%
- Activity (Trypanosoma cruzi [3]): 26.5%
- Activity (Cardiomyocyte): Active
- Activity (Trypanosoma cruzi [4]): Active
- Activity (Trypanosoma cruzi [5]): 4.4
- Activity (Trypanosoma cruzi [6]): Active
- Activity (Trypanosoma cruzi [7]): 53
- Activity (Trypanosoma cruzi [8]): Active
- Activity (Trypanosoma cruzi [9]): 19
- Activity (Trypanosoma cruzi [10]): 38
- Activity (Trypanosoma cruzi [11]): 58
- Activity (Trypanosoma cruzi [12]): Active
- Activity (Trypanosoma cruzi [13]): Active
- Activity (Trypanosoma cruzi [14]): 1.4
